What was measured:
[1] = target: NTSR2 neurotensin receptor (Homo sapiens, UniProt O95665); assay: TANGO β-arrestin recruitment assay, NTSR2; assay type: cell-based; conditions: for agonist activity at NTSR2 neurotensin receptors: TANGO, agonist mode
[2] = tested on: 91 orphan and poorly annotated GPCRs; assay: TANGO screen of the NCC-1 library; assay type: cell-based, human; conditions: of 91 targets tested
MRGPRX2 [3] = target: T1, MRGPRX2 (Homo sapiens, UniProt Q96LB1); assay: TANGO β-arrestin recruitment assay, MRGPRX2; assay type: cell-based; conditions: NCC-1 screen, confirmed in concentration-response studies
T1 sequence (Q96LB1 1-330): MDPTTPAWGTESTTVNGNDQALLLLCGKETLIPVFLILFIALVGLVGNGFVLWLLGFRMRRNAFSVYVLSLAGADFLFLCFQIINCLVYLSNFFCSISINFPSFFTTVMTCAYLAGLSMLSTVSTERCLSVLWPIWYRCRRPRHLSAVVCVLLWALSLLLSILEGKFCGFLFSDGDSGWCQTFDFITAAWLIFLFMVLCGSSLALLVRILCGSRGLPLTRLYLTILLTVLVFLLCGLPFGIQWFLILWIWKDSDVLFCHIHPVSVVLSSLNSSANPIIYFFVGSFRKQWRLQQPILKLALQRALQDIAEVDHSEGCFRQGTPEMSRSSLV

[4] = target: MLNR motilin receptor TANGO construct; assay: TANGO
[5] = target: SSTR3 somatostatin receptor (Homo sapiens, UniProt P32745); assay: PRESTO-TANGO / TANGO β-arrestin recruitment assay, SSTR3; assay type: cell-based
MRGPRX2 [6] = target: T1, MRGPRX2; assay: PI hydrolysis assay, MRGPRX2; assay type: cell-based
Procedure, shortened: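 HEK-293T cells were transiently transfected with 10 μg receptor DNA per 15 cm dish and seeded the next day on poly-L-lysine in 1% dialyzed FBS. They were labelled 16 h with 1 μCi/well ³H-inositol in inositol-free DMEM. Concentration series were applied in quadruplicate in HBSS/24 mM NaHCO₃/11 mM glucose/15 mM LiCl, pH 7.4, for 1 h at 37°C. Cells were lysed with 50 mM formic acid, and extracts were counted by SPA beads.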

NTSR2 neurotensin receptor, sequence (O95665 whole entry): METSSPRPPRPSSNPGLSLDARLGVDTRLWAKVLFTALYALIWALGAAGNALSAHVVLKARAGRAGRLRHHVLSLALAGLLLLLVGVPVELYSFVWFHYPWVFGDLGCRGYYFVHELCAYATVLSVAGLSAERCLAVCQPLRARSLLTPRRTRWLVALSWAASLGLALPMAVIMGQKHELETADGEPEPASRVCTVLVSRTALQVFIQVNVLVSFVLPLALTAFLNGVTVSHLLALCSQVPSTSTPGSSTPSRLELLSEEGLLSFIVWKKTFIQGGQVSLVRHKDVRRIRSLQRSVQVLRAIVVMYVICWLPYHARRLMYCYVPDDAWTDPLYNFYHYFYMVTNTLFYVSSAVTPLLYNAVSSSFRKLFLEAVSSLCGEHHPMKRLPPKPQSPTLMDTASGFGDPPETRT
SSTR3 somatostatin receptor, sequence (P32745 whole entry): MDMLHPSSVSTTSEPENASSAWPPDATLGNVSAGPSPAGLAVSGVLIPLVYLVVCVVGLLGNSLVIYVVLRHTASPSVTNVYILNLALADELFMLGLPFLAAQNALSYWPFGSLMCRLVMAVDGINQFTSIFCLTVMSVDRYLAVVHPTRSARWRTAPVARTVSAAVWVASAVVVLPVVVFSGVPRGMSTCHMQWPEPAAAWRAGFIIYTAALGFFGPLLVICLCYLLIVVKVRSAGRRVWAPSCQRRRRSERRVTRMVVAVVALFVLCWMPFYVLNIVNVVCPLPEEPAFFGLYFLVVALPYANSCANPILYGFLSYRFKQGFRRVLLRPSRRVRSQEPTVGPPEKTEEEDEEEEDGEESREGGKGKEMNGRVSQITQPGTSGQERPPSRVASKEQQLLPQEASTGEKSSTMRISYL
β-arrestin2-TEV fusion, sequence (P32121 whole entry, the tested form may be a part): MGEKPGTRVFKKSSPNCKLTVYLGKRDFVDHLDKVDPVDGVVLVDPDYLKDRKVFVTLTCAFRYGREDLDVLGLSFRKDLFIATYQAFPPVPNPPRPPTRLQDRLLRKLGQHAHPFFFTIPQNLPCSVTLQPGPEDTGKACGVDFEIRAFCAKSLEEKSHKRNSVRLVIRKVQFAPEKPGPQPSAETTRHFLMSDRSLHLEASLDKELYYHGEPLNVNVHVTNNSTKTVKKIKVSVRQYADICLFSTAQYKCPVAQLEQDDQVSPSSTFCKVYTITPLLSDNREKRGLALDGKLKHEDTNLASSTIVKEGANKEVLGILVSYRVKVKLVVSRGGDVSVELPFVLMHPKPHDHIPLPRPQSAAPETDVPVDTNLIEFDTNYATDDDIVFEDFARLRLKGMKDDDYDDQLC
MLNR motilin receptor TANGO construct, sequence (O43193 whole entry): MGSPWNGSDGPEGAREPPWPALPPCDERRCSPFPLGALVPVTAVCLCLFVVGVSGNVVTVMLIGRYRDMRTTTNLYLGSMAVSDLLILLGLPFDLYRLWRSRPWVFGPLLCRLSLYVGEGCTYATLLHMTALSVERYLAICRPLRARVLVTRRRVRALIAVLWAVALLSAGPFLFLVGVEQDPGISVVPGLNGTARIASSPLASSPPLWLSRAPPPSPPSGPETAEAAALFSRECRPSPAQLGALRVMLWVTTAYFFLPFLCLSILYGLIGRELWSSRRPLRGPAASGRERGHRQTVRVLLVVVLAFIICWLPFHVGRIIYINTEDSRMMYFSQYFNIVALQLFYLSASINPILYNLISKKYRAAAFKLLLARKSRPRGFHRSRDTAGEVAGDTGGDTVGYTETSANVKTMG

In the case of C[C@@H]1CN([C@H]2CC[C@](C#N)(c3ccc(F)cc3)CC2)CC[C@]1(C(=O)O)c1ccccc1 [levocabastine], the “antagonism of SR48692- or SR142948-induced arrestin recruitment responses” value ([1]; NTSR2-transfected cells, pre-incubation before agonist) is reported as “antagonists”.
In the case of COC(=O)C[C@](O)(CCCC(C)(C)O)C(=O)O[C@@H]1C(OC)=C[C@]23CCCN2CCc2cc4c(cc2[C@H]13)OCO4 [homoharringtonine], the “number of targets with greater than 2-fold reduction in luminescence” value [2] is reported as 58 and the “percent of targets with greater than 2-fold reduction in luminescence” value [2] is reported as 64%.
For SR142948, the “agonist activity at NTSR2 neurotensin receptors” value [1] was “agonists”.
With CC(C)C[C@H](NC(=O)[C@@H](O)[C@H](N)Cc1ccccc1)C(=O)O [bestatin] the “number of targets with > 2-fold increase in luminescence” value [2] was 59 and the “percent of targets with > 2-fold increase in luminescence” value [2] was 65%.
For CC(C)[C@@H](CN1CC[C@@](C)(c2cccc(O)c2)[C@@H](C)C1)NC(=O)[C@H]1Cc2ccc(O)cc2CN1 [JDTic], the “activity in the TANGO assay at MRGPRX2” value (MRGPRX2 [3]) was “significant activity”.
With Oc1ccc(/C=C/c2cc(O)cc(O)c2)cc1 [resveratrol] the “number of targets with greater than 2-fold reduction in luminescence” value [2] was 70 and the “percent of targets with greater than 2-fold reduction in luminescence” value [2] was 77%.
In the case of CN1CCC(=C2c3ccccc3CCc3sccc32)CC1 [pizotyline], the “activity in the TANGO assay at MRGPRX2” value (MRGPRX2 [3]) is reported as “showed activity”.
“β-arrestin2-TEV fusion (from UniProt P32121 1-409) (natural protein)” was tested, and the fold response above baseline [4] was 184 fold.
CN1CC[C@]23CCCC[C@H]2[C@H]1Cc1ccc(O)cc13 [levorphan] was tested, and the “activity in the TANGO assay at MRGPRX2” value (MRGPRX2 [3]) was “showed activity”.
CN1CCC(=C2c3ccccc3CC(=O)c3sccc32)CC1 [ketotifen] was tested, and the “activity in the TANGO assay at MRGPRX2” value (MRGPRX2 [3]) was “showed activity”.
CNCCC(Oc1ccc(C(F)(F)F)cc1)c1ccccc1 (centres unmarked) [Fluoxetine, fluoxetine] was tested, and the “agonist activity at SSTR3 in follow-up assays” value ([5]; follow-up assays (data not shown)) was “not confirmed” and the “agonist activity at the SSTR3 somatostatin receptor” value ([5]; initial PRESTO-TANGO screen) was “modest agonist activity”.
COc1ccc2c(c1)[C@]13CCCC[C@@H]1[C@H](C2)N(C)CC3 [dextromethorphan] was tested, and the “activity in the TANGO assay at MRGPRX2” value (MRGPRX2 [3]) was “showed activity” and the “concentration-dependent activity at MRGPRX2 by PI hydrolysis” value (MRGPRX2 [6]) was “confirmed”.
In the case of COC(=O)[C@@H]1C[C@H](OC(=O)CSC#N)C(=O)[C@H]2[C@@]1(C)CC[C@H]1C(=O)O[C@H](c3ccoc3)C[C@]21C [RB64], the “activity in the TANGO assay at MRGPRX2” value (MRGPRX2 [3]) is reported as “significant activity”.
For CN1CCC(=C2c3ccccc3C=Cc3ccccc32)CC1 [cyproheptadine], the “activity in the TANGO assay at MRGPRX2” value (MRGPRX2 [3]) was “showed activity”.
With COc1cccc(OC)c1-c1cc(C(=O)NC2(C(=O)O)C3CC4CC(C3)CC2C4)nn1-c1ccnc2cc(Cl)ccc12 (centres unmarked) [SR48692] the “agonist activity at NTSR2 neurotensin receptors” value [1] was “agonists”.
